Data from ChEMBL document CHEMBL4002644, “Discovery of GBT440, an Orally Bioavailable R-State Stabilizer of Sickle Cell Hemoglobin” (ACS Med Chem Lett, 2017).
Activity calls are given as the source filed them. The rule behind the calls is not given here.

How the values were obtained:
[1] = system: Hemoglobin HbA (Homo sapiens), P69905+P68871 [E7V]; assay: (§1) Induction of R-state stabilization of Hb betaGlu6Val mutant in sickle disease patient purified HbS/HbA mixture assessed as change from baseline of partial pressure of O2 at which HbS is 50% saturated with O2 at 30 uM preincubated for 45 mins followed by oxygenation for 10 mins and subsequent deoxygenation by hemoximetry relative to control
Procedure, shortened: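 Oxygen equilibrium curves were run on a Hemox Analyzer using Hb purified from sickle disease blood (an HbA/HbS mixture) at 25 μM. Compound was tested at 30 μM, or at 500 μM where noted. The read-out was the % change from baseline in the pO2 at which HbS is 50% saturated (Δp50).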

[2] = species: Homo sapiens; assay: Induction of R-state stabilization of sickle cell Hb betaGlu6Val mutant purified from sickle cell patient assessed as inhibition of KH2PO4-induced polymerization by measuring change from baseline of delay time for onset of polymerization at 75 uM preincubated for 1 hr followed by deoxygenation for …; set-up: scale not given: the % may be the effect or the level left
[3] = system: Hemoglobin HbA (Homo sapiens), P69905+P68871 [E7V]; assay: Induction of R-state stabilization of Hb betaGlu6Val mutant in sickle cell disease transfused human whole blood assessed as change from baseline of partial pressure of O2 at which HbS is 50% saturated with O2 at 1 mM preincubated for 45 mins followed by 20 mins oxygenation/deoxygenation cycle by hemoximetry relative to control
Procedure, shortened: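 Whole blood from transfused SCD subjects, at 20% hematocrit (Hb 1 mM), was run with compound at 1 mM. Oxygen equilibrium curves were measured by hemoximetry. The value is the % change from baseline in the pO2 giving 50% O2 saturation (Δp50).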

[4] = system: Blood; assay: Half life in Sprague-Dawley rat blood at 7.2 to 120 mg/kg, po by LC-MS/MS analysis; assay type: ADME, organism-based; settings: in vivo
[5] = system: Rattus norvegicus; assay: Dose normalized AUC (0 to infinity) in Sprague-Dawley rat at 7.2 to 120 mg/kg, po by LC-MS/MS analysis; assay type: ADME, organism-based; settings: in vivo
Procedure, shortened: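 Rat oral PK: AUC(0–∞) divided by the oral dose, expressed as (ng·h/mL)/(mg/kg).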

[6] = system: Hemoglobin HbA (Homo sapiens), P69905+P68871 [E7V]; assay: as §1, with “100” for “30”, “20” for “oxygenation for 10”, “oxygenation/deoxygenation cycle” for “and subsequent deoxygenation”

SMILES	Activity [1] [%]	other results
COc1cc(C=O)c(OCc2cc(-c3ccn[nH]3)cn3ccnc23)cn1	2.8	
COc1cc(C=O)c(OCc2cccnc2-c2c(C)cnn2C)cn1	27.4	Activity [2]: 64.5%
COc1cc(C=O)c(OCc2cc(C#N)cn3ccnc23)cn1	3.5	
COc1cc(C=O)c(OCc2cc3ccccc3nc2Cl)cn1	4	
COc1cc(C=O)c(OCc2cccnc2-c2[nH]ncc2C)cn1	51.7	Activity [3]: 43.1%; Activity [2]: 64.5%
COc1cc(C=O)c(OCc2ccc3ccccc3n2)cn1	43.2	
COc1cc(C=O)c(OCc2cc3ccccc3nc2-c2ccn[nH]2)cn1	14.2	
COc1cc(C=O)c(OCc2c(-c3cc[nH]n3)ccn3ccnc23)cn1	29.1	
COc1cc(C=O)c(OCc2cccn3c(C)nnc23)cn1	42.2	
Cc1ccc(OCc2cccnc2-c2ccnn2C(C)C)c(C=O)n1	61.7	Activity [3]: 65.4%; Activity [2]: 62.6%; t1/2 [4]: 1.5 h; AUC/dose [5]: 1710 ng·h/mL/mg/kg
COc1cc(C=O)c(OCc2cncc(-c3ccn(C)n3)c2)cn1	29.4	
COc1cc(C=O)c(OCc2cccn3ccnc23)cn1	44.4	
COc1cc(C=O)c(OCc2cccn3cncc23)cn1	37.9	
COc1ccc(OCc2cccnc2)c(C=O)c1	34	Activity [6]: Active
CC(C)n1nccc1-c1ncccc1COc1cccc(F)c1C=O	67.8	Activity [3]: 72.8%; Activity [2]: 104%; t1/2 [4]: 2.7 h; AUC/dose [5]: 438 ng·h/mL/mg/kg
COc1cc(C=O)c(OCc2cncc(-c3nnn[nH]3)c2)cn1	21.9	
COc1cc(C=O)c(OCc2cccnc2-n2cccn2)cn1	31.8	
COc1cc(C=O)c(OCc2cncc(-c3ccnn3C)c2)cn1	11.2	
COc1cc(C=O)c(OCc2cnccc2-c2cn[nH]c2)cn1	17.1	
COc1ccc(OCc2cccn3ccnc23)c(C=O)c1	33	Activity [6]: Active
COC(=O)c1cc(COc2cnc(OC)cc2C=O)c2nccn2c1	16.4	
